Assay results of several laboratories.
Protocols differ between the studies behind these lines.
Technique: competition with immobilised ligand
JAK2 JH1: Tyrosine-protein kinase JAK2, JH1 (JAK2, Homo sapiens, UniProt O60674)
JAK2: Tyrosine-protein kinase JAK2 (JAK2, Homo sapiens, UniProt O60674)

target	read-out	tested at	remaining binding [%]	Compound
JAK2 JH1	binding	1 µM	91	CCN1CCN(Cc2ccc(C(=O)Nc3ccc(C)c(Oc4ccc5c(c4)CC(=O)N5)c3)cc2C(F)(F)F)CC1
JAK2 JH1	cell-free assay	1 µM	98	CC1CCCN1c1nccc(-c2cnn3ncccc23)n1 (stereo not shown)
JAK2 JH1	cell-free assay	1 µM	100	O=C(Nc1cccnn1)N1CCC(=Cc2cccc(Oc3ccc(C(F)(F)F)cn3)c2)CC1
JAK2	cell-free assay	10 µM	67	CC(C)(C)c1ccc(-c2nc(CBr)nn2-c2cccc(O)c2)cc1
JAK2 JH1	cell-free assay	1 µM	100	CNC(=O)Nc1ccc2c(c1)[C@@]1(CC2)OC(=O)N(CC(=O)N(Cc2ccc(F)cc2)[C@@H](C)C(F)(F)F)C1=O
JAK2 JH1	binding	1 µM	14	COc1cnc(Nc2cccc(S(N)(=O)=O)c2)nc1N1CCN(c2ccccc2)CC1
JAK2 JH1	cell-free assay	1 µM	100	C[C@H](c1cccc(C#N)c1)n1cc(Cl)cc(C(N)=O)c1=N
JAK2 JH1	binding	1 µM	0	O=C(c1ccc(Nc2ncc(Cl)c(-c3cc4ccccc4s3)n2)cc1)N1CCC(N2CCCC2)CC1
JAK2 JH1	cell-free assay	5 µM	56	FC(F)(F)Oc1cccc(-c2cnc3ccc(-c4ccncc4)nn23)c1
JAK2 JH1	cell-free assay	1 µM	49	CN(C)c1nccc(-c2cnn3ncccc23)n1
JAK2 JH1	cell-free assay	1 µM	82	Cn1nc(C(F)(F)F)cc1-c1cnc(N2CCc3cc(S(=O)(=O)Nc4c(F)cc(Cl)cc4F)cc(N4CCCC4=O)c32)nc1
JAK2 JH1	cell-free assay	1 µM	80	CN(C)c1nccc(-c2cnc3ncccn23)n1
JAK2 JH1	binding	1 µM	1.3	O=C(c1ccc(Nc2ncc(Cl)c(-c3ccc(Cl)s3)n2)cc1)N1CCC(N2CCCC2)CC1
JAK2 JH1	cell-free assay	1 µM	64	COc1ccc2c(O[C@@H]3C[C@H]4C(=O)N[C@]5(C(=O)O)CC5/C=C\CCCCC[C@H](NC(=O)OC5CCCC5)C(=O)N4C3)cc(-c3csc(NC(=O)C(C)C)n3)nc2c1C (stereo partly shown)
JAK2 JH1	binding	1 µM	85	O=C(NCC1CCOCC1)c1n[nH]cc1NC(=O)c1c(F)cccc1F
JAK2 JH1	cell-free assay	1 µM	100	CC(=O)N1CCC(c2ccc(C(=O)NC3=NCCN3)cc2C(F)(F)F)CC1
JAK2 JH1	binding	1 µM	0.1	O=C(c1ccc(Nc2nccc(-c3cc4ccccc4s3)n2)cc1)N1CCC(N2CCCC2)CC1
JAK2	binding	0.5 µM	87	C[C@@H]1CN(c2ccc3ncc(-c4ccc5[nH]nc(C6CC6)c5c4)n3n2)C[C@H](C)O1
JAK2 JH1	binding	1 µM	80	Nc1ncc2c(n1)-c1c([nH]c3ccc(C#CC4CC4)cc13)CCCC2
